Experimental data published in ChEMBL document CHEMBL3351600, “Sulfur, selenium and tellurium pseudopeptides: synthesis and biological evaluation” (Bioorg Med Chem, 2014).
Calls of active or inactive are those of the source. No cut-off for these calls is given here.

What was measured:
[1] = system: A-431; assay: Reduction in ROS in human A431 cells assessed as decrease in hydrogen peroxide level at 1 to 100 ng/ml after 1 hr by DCHFA assay; assay type: functional, cell-based
Summary of the method: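 A-431 cells (10^5 per well) were treated with a range of compound concentrations for 1 h. They were then loaded with DCHFA probe for 30 min in the dark. Fluorescence (ex 485/em 528 nm) was read immediately and expressed as arbitrary units per 10^5 cells.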

[2] = system: MCF7; assay: Cytotoxicity against human MCF7 cells assessed as cell viability after 24 hrs incubation by MTT assay; assay type: functional, cell-based; conditions: MCF7, 24 h
Summary of the method: (§1)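 Cell lines came from DSMZ; primary human fibroblasts served as non-cancer controls. Cells were grown in medium with 10% FCS, seeded at 50,000 cells/ml, and grown 2 days at 37 °C, 10% CO2. Serial dilutions were then added for 24 h. MTT (final 0.5 mg/ml) was added for 2 h. Formazan was pelleted, PBS-washed, dissolved in isopropanol/0.4% HCl and read at 590 nm. Two parallel experiments were run. IC50 was taken as the concentration giving 50% of untreated-control absorbance.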

[3] = system: A-431; assay: Cytotoxicity against human A431 cells assessed as cell viability after 24 hrs incubation by MTT assay; assay type: functional, cell-based; conditions: A-431, 24 h; summary of the method: as §1
[4] = Cytotoxicity against human fibroblasts assessed as cell viability after 24 hrs incubation by MTT assay; assay type: cell-based; conditions: Fibroblast; summary of the method: as §1
[5] = Octanol-water partition coefficient, log P of the compound by HPLC analysis; assay type: physicochemical
Summary of the method: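 Lipophilicity was measured by reversed-phase HPLC on a Nucleosil C18 column with isocratic water/methanol (3:1) at 0.5 ml/min and UV detection at 230 and 245 nm. Dead time was set with thiourea (t0 0.728 min). Retention factor was k = (tR − t0)/t0, and log P came from a calibration against at least six reference compounds.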

[6] = system: Saccharomyces cerevisiae; assay: Antimicrobial activity against Saccharomyces cerevisiae assessed as inhibition at 20 ug/6 mm disk after 1 to 2 days by agar diffusion assay; assay type: functional
Summary of the method: (§2)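 Standard agar diffusion: 6-mm paper disks loaded with 20 µg of compound were placed on inoculated plates. Inhibition-zone diameter (mm) was read after 1 and 2 days of growth.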

[7] = system: Candida albicans; assay: Antimicrobial activity against Candida albicans assessed as inhibition at 20 ug/6 mm disk after 1 to 2 days by agar diffusion assay; assay type: functional; summary of the method: as §2
[8] = system: Aspergillus niger; assay: Antimicrobial activity against Aspergillus niger assessed as inhibition at 20 ug/6 mm disk after 1 to 2 days by agar diffusion assay; assay type: functional; summary of the method: as §2
[9] = system: Mycolicibacterium phlei; assay: Antimicrobial activity against Mycobacterium phlei assessed as inhibition at 20 ug/6 mm disk after 1 to 2 days by agar diffusion assay; assay type: functional; summary of the method: as §2
[10] = system: Micrococcus luteus; assay: Antimicrobial activity against Micrococcus luteus assessed as inhibition at 20 ug/6 mm disk after 1 to 2 days by agar diffusion assay; assay type: functional; summary of the method: as §2
[11] = system: Staphylococcus aureus; assay: Antimicrobial activity against Staphylococcus aureus assessed as inhibition at 20 ug/6 mm disk after 1 to 2 days by agar diffusion assay; assay type: functional; summary of the method: as §2
[12] = system: Klebsiella pneumoniae; assay: Antimicrobial activity against Klebsiella pneumoniae assessed as inhibition at 20 ug/6 mm disk after 1 to 2 days by agar diffusion assay; assay type: functional; summary of the method: as §2
[13] = system: Pseudomonas aeruginosa; assay: Antimicrobial activity against Pseudomonas aeruginosa assessed as inhibition at 20 ug/6 mm disk after 1 to 2 days by agar diffusion assay; assay type: functional; summary of the method: as §2
[14] = system: Escherichia coli; assay: Antimicrobial activity against Escherichia coli tolC assessed as inhibition at 20 ug/6 mm disk after 1 to 2 days by agar diffusion assay; assay type: functional; summary of the method: as §2
[15] = Lipophilicity, log K of the compound by HPLC analysis
[16] = system: MCF7; assay: Cell cycle arrest in human MCF7 cells assessed as accumulation at G0/G1 phase after 30 mins by propidium iodide staining-based flow cytometric analysis; assay type: functional
Summary of the method: (§3)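 MCF-7 cells (10^6) were treated with compounds for 24 h alongside a methanol vehicle control. They were fixed in cold 70% methanol at 4 °C for one day, washed in PBS and permeabilised with 0.1% saponin in PBS. They were then stained with propidium iodide plus RNase (1 mg/ml) for 30 min, and DNA-content distribution was read by FACScan flow cytometry.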

[17] = system: MCF7; assay: Cell cycle arrest in human MCF7 cells assessed as accumulation at S phase […] by propidium iodide staining-based flow cytometric analysis; assay type: functional
[18] = system: MCF7; assay: Cell cycle arrest in human MCF7 cells assessed as accumulation at G2/M phase after 30 mins by propidium iodide staining-based flow cytometric analysis; assay type: functional; summary of the method: as §3
[19] = system: A-431; assay: Reduction in ROS in human A431 cells assessed as decrease in hydrogen peroxide level at 0.1 to 10 ng/ml after 1 hr by DCHFA assay; assay type: functional, cell-based
Summary of the method: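 A-431 cells were seeded at 10^5 per well and exposed to a range of compound concentrations for 1 h. They were then loaded with DCHFA probe for 30 min in the dark. Fluorescence was read immediately at ex/em 485/528 nm and expressed as arbitrary units per 10^5 cells.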

[20] = system: PtK2; assay: Induction of morphological changes in Potorous tridactylus PtK2 cells assessed as loss of typical shape after 24 hrs by immunofluorescence microscopy; assay type: functional, cell-based
Summary of the method: (§4)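 PtK2 cells were grown on coverslips and treated at semi-confluence for 24 h. Fixation was either 3.7% paraformaldehyde followed by 0.1% Triton X-100 for 5 min, or ice-cold methanol/acetone (50:50) for 10 min. ER was stained with anti-GRP94 and tubulin with anti-α-tubulin (primary and Alexa 488 secondary antibodies, 45 min each). Actin was stained with phalloidin-Alexa 594 for 45 min and nuclei with DAPI. Imaging was by fluorescence microscopy.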

[21] = system: PtK2; assay: Induction of morphological changes in Potorous tridactylus PtK2 cells assessed as lysis of ER and disappearance of actin stress fiber after 24 hrs by immunofluorescence microscopy; assay type: functional, cell-based; summary of the method: as §4

Row | Structure (SMILES) | Activity [1] | IC50 [2] [µM] | IC50 [3] [µM] | IC50 [4] [µM] | logP [5] | diameter of the inhibition zone (DIZ) [6] [mm] | diameter of the inhibition zone (DIZ) [7] [mm] | diameter of the inhibition zone (DIZ) [8] [mm] | diameter of the inhibition zone (DIZ) [9] [mm] | diameter of the inhibition zone (DIZ) [10] [mm] | diameter of the inhibition zone (DIZ) [11] [mm] | diameter of the inhibition zone (DIZ) [12] [mm] | diameter of the inhibition zone (DIZ) [13] [mm] | diameter of the inhibition zone (DIZ) [14] [mm] | log K [15] | Retention_time [min] | also measured
1 | COc1ccc(N(CC(=O)NCCC[Se]c2ccccc2)C(=O)/C=C/c2ccccc2)cc1 | inactive | ≥ 100 | ≥ 100 | ≥ 100 | 3.7 | 0 | 0 | 0 | 0 | 0 | 0 | 0 | 0 | 0 | 0.27 | 2.088 | –
2 | COc1ccc(N(CC(=O)NCCCSc2ccccc2)C(=O)C#Cc2ccccc2)cc1 | inactive | ≥ 100 | ≥ 100 | ≥ 100 | 3.4 | 0 | 0 | 0 | 0 | 0 | 0 | 0 | 0 | 0 | 0.12 | 1.698 | –
3 | CC(C)(C)OC(=O)NCC(=O)OCC(=O)NCCC[Te]c1ccccc1 | – | 0.3 | 10 | 19 | 3.83 | 0 | 0 | 0 | 14 | 7 | 16 | 15 | 0 | 12 | 0.32 | 2.247 | Activity [16]: 91.61%; Activity [17]: 4.61%; Activity [18]: 3.78%; Activity [19]: Dose-dependent effect; Activity [20]: Active; Activity [21]: Active
